Laboratory results from ChEMBL document CHEMBL5120830, “New aldo-keto reductase 1C3 (AKR1C3) inhibitors based on the hydroxytriazole scaffold” (Eur J Med Chem, 2022).
Converted amounts (≈) assume the structure as drawn. The source made the active and inactive calls. No cut-off for these calls is given here.

Columns and labels:
[1] = Inhibition of androstenedione induced testosterone production in human 22Rv1 cells expressing AKR1C3 assessed as reduction in testosterone level to 0.5 uM pretreated for 1 hr followed by androstenedione addition and measured after 24 hrs by ELISA relative to control; format: functional, CWR22R; settings: time 25 hrs
Method in brief: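 22RV1 cells seeded at 30,000/well in medium with 10% charcoal-stripped serum and left 24 h. Inhibitor added 1 h before 30 nM androstenedione, then 24 h more. Supernatant (1:2) assayed for testosterone by ELISA read at 405 nm against a standard curve. Mean of three experiments, each in triplicate.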

[2] = molecular target: T1, Aldo-keto reductase family 1 member C2 (Homo sapiens) (UniProt P52895); experiment: Inhibition of recombinant human AKR1C2 transfected in Escherichia coli BL21 (DE) assessed as reduction in NADPH production at 100 uM using S-tetralol as substrate by fluorescence based analysis relative to control
T1 sequence (whole entry): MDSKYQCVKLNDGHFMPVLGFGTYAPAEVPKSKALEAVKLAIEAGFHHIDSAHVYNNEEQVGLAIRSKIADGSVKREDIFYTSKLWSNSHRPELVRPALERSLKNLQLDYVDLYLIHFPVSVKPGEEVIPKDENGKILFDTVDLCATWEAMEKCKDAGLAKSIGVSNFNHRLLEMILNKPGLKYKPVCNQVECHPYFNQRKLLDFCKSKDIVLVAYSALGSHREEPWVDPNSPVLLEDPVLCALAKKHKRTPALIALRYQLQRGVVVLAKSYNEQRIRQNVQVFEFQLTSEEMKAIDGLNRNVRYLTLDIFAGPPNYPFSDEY
Method in brief: (§1)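 GST-tagged human AKR1C2 or AKR1C3 made in bacteria (IPTG 0.5 mM, 2 h), purified on glutathione sepharose and thrombin-cleaved. Assay in 100 mM phosphate pH 7 with 200 μM NADP+ and 10% EtOH at 37 °C. S-tetralol was 15 μM for AKR1C2 and 160 μM for AKR1C3. NADPH fluorescence read at 340/460 nm. Inhibition from initial velocities versus solvent controls; ≥3 experiments in triplicate.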

CWR22R [3] = experiment: Antiproliferative activity against human 22Rv1 cells expressing AKR1C3 assessed as reduction in cell viability at 40 to 60 uM incubated for 72 hrs in presence of , enzalutamide by SRB assay relative to either drug alone; format: functional; settings: dose 40-60 µM
Method in brief: (§2)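 Co-treatment in 22RV1 cells seeded in charcoal-stripped serum medium. Test compound at 40 or 60 μM was given for 72 h with 10 μM abiraterone or 30 μM enzalutamide, or with no drug. Growth was read by SRB assay and expressed as % T/C (mean OD treated / mean OD control × 100).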

[4] = Lipophilicity, logD of the compound in n-octanol and phosphate buffer at pH 7.4 incubated for 4 hrs by UV-Vis spectrophotometer based shake flask method; format: physicochemical
Method in brief: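 Shake-flask logD between n-octanol and 50 mM PBS pH 7.4 (ionic strength 0.15 M, KCl). The phases were pre-saturated for 4 h, then shaken ~20 min with compound and centrifuged. Aqueous concentration was read by UV at λmax against calibration curves. Each value averages at least six measurements.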

[5] = molecular target: T2, Aldo-keto reductase family 1 member C3 (Homo sapiens, UniProt P42330); experiment: Inhibition of recombinant human AKR1C3 transfected in Escherichia coli BL21 (DE) assessed as reduction in NADPH production using S-tetralol as substrate by fluorescence based analysis; method in brief: as §1
T2 sequence (P42330 whole entry): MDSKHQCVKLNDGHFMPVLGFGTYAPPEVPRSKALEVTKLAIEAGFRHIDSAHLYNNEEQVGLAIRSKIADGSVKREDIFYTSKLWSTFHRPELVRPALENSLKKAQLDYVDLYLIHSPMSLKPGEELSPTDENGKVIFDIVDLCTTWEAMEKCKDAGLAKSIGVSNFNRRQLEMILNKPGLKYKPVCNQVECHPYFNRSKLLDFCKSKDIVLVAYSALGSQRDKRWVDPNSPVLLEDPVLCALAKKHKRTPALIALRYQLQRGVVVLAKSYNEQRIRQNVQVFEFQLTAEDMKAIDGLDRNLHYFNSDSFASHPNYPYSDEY

CWR22R [6] = experiment: Antiproliferative activity against human 22Rv1 cells expressing AKR1C3 assessed as inhibition of cell growth incubated for 72 hrs by SRB assay; format: functional, cell-based; settings: 22Rv1, 72 h
Method in brief: (§3)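 22RV1 cells in RPMI with 10% FCS, 37 °C, 5% CO2. Seeded at 10,000/well in medium with 10% charcoal-stripped serum and left 24 h. Inhibitor dilutions in DMSO added in triplicate for 72 h; DMSO controls at most 1% v/v. Growth read by sulforhodamine B colorimetric assay. IC50 from the mean of three separate experiments.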

CWR22R [7] = experiment: Inhibition of prostate specific antigen expression in human 22Rv1 cells expressing AKR1C3 at 5 to 50 uM incubated for 72 hrs by Western blot analysis; format: functional, cell-based; settings: dose 5-50 µM
Method in brief: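 22RV1 cells seeded at 300,000/well in charcoal-stripped serum medium for 24 h, then treated 72 h at 5 or 50 μM in DMSO (≤0.5% v/v). RIPA lysates of 30 μg protein blotted with anti-PSA (1:500, overnight 4 °C) and HRP secondary. β-actin was the loading control. Densitometric PSA/β-actin as fold change; duplicate.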

CWR22R [8] = experiment: Antiproliferative activity against human 22Rv1 cells expressing AKR1C3 assessed as reduction in cell viability at 40 to 60 uM incubated for 72 hrs in presence of abiraterone by SRB assay relative to either drug alone; format: functional; settings: dose 40-60 µM; method in brief: as §2
[9] = Solubility of the compound in PBS at pH 7.4 incubated for 24 hrs by UHPLC analysis; format: physicochemical
Method in brief: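 About 1 mg of solid was shaken in 1 mL of 50 mM PBS pH 7.4 at 25 °C for 24 h, then filtered (0.45 μm). The filtrate was run on C18 UHPLC with a water/methanol gradient in 0.1% TFA, read at 254 and 230 nm. Concentration came from external calibration over 1-200 μM; detection limit 1 μM.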

[10] = molecular target: T3, Aldo-keto reductase family 1 member C2 (Homo sapiens, UniProt P52895); experiment: Inhibition of recombinant human AKR1C2 transfected in Escherichia coli BL21 assessed as reduction in NADP+-dependent S-tetralol oxidation incubated for 20 mins by absorbance based analysis
T3 sequence (P52895 whole entry): T1 sequence (whole entry)

[11] = molecular target: T1, Aldo-keto reductase family 1 member C2 (Homo sapiens); experiment: Inhibition of recombinant human AKR1C2 transfected in Escherichia coli BL21 (DE) assessed as reduction in NADPH production at 20 uM using S-tetralol as substrate by fluorescence based analysis relative to control; method in brief: as §1
[12] = Ionization constant, pKa of the compound by potentiometric titration method; format: physicochemical
Method in brief: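 pKa was measured by potentiometric titration on a Sirius T3 in MDM cosolvent (20% acetonitrile, 20% dioxane, 20% methanol), with added percentages varied.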

[13] = molecular target: T1, Aldo-keto reductase family 1 member C2 (Homo sapiens); experiment: Inhibition of recombinant human AKR1C2 transfected in Escherichia coli BL21 (DE) assessed as reduction in NADPH production at 50 uM using S-tetralol as substrate by fluorescence based analysis relative to control; method in brief: as §1
CWR22R [14] = experiment: Antiproliferative activity against human 22Rv1 cells expressing AKR1C3 assessed as reduction in cell viability at 100 uM incubated for 72 hrs by SRB assay relative to control; format: functional; method in brief: as §3

SMILES	inhibition [2]	logD at 4 h [4]	IC50 [5]	solubility at 24 h [9]	IC50 [10]	inhibition [11]	pKa [12]	inhibition [13]	inhibition at 0.5 µM [1]	Activity (CWR22R [3])	IC50 (CWR22R [6])	inhibition (CWR22R [7])	Activity (CWR22R [8])	Activity (CWR22R [14])
COc1ccc2[nH]c(C(=O)N3CCC(CC(C)(C)O)CC3)cc2c1 [ASP-9521]	–	–	–	–	> 20 µM	–	–	–	–	–	–	–	–	–
COc1ccc(Cn2nnc(O)c2C(=O)Nc2cccc(C(F)(F)F)c2)cc1	59.9%	1.1	–	21.2 µM (≈ 8.32 µg/mL)	–	–	–	–	–	–	–	–	–	–
COc1ccc(Cn2nnc(O)c2C(=O)Nc2ccc(Oc3ccccc3)cc2)cc1	57.8%	–	0.27 µM	< 1 µM	–	–	–	–	–	–	58.2 µM	–	–	–
COc1ccc(Cn2nnc(O)c2C(=O)Nc2ccc(-c3ccccc3)cc2)cc1	–	2.19	0.47 µM	< 1 µM	–	30%	–	–	–	–	57.9 µM	–	–	–
COc1ccc(Cn2nnc(O)c2C(=O)Nc2cccc(-c3ccc(O)cc3)c2)cc1	37.9%	2.19	0.31 µM	2.05 µM (≈ 0.854 µg/mL)	–	–	–	–	–	–	67.5 µM	–	–	–
COc1ccc(Cn2nnc(O)c2C(=O)Nc2cccc(-c3cccc(OC)c3)c2)cc1	45.3%	2.5	0.26 µM	< 1 µM	–	–	–	–	–	–	59 µM	–	–	–
COc1ccc(Cn2nnc(O)c2C(=O)Nc2ccc3c(c2)ncn3-c2ccccc2)cc1	–	2.19	1.63 µM	1.25 µM (≈ 0.551 µg/mL)	–	–	–	–	–	–	> 100 µM	–	–	36.88%
COc1ccc(Cn2nnc(O)c2C(=O)Nc2cc(C(F)(F)F)cc(C(F)(F)F)c2)cc1	33.6%	2.47	0.4 µM	6.91 µM (≈ 3.18 µg/mL)	–	–	–	–	–	–	33.8 µM	–	–	–

Continued, in another order:

inhibition [2]	logD at 4 h [4]	IC50 [5]	solubility at 24 h [9]	IC50 [10]	inhibition [11]	pKa [12]	inhibition [13]	SMILES	inhibition at 0.5 µM [1]	Activity (CWR22R [3])	IC50 (CWR22R [6])	inhibition (CWR22R [7])	Activity (CWR22R [8])	Activity (CWR22R [14])
30.5%	2.3	0.069 µM	< 1 µM	–	–	–	–	COc1ccc(Cn2nnc(O)c2C(=O)Nc2cccc(-c3ccccc3)c2)cc1	20%	30%	52.1 µM	Active	>20%	–
72.8%	–	0.11 µM	< 1 µM	–	–	–	–	COc1ccc(Cn2nnc(O)c2C(=O)Nc2cccc(Oc3ccccc3)c2)cc1	–	50%	65 µM	Active	>20%	–
38.5%	2.25	0.21 µM	40.3 µM (≈ 16.8 µg/mL)	–	–	4.9	–	COc1ccc(Cn2nnc(O)c2C(=O)Nc2cccc(-c3cccc(O)c3)c2)cc1	–	–	75.7 µM	–	–	–
–	2.59	0.22 µM	< 1 µM	–	–	–	31.6%	COc1ccc(Cn2nnc(O)c2C(=O)Nc2cccc(-c3ccc(OC)cc3)c2)cc1	–	–	50.1 µM	–	–	–
7.32%	2.16	0.19 µM	10.8 µM (≈ 4.3 µg/mL)	–	–	4.5	–	COc1ccc(Cc2onc(O)c2C(=O)Nc2cccc(-c3ccccc3)c2)cc1	–	–	54.8 µM	–	–	–
